Source: ChEMBL document CHEMBL2057138, “Design and synthesis of marine fungal phthalide derivatives as PPAR-γ agonists” (Bioorg Med Chem, 2012)
Calls of active or inactive are those of the source. The calls are words filed in the database; no cut-off is given here.

Biological target: T1, Peroxisome proliferator-activated receptor gamma (Homo sapiens) (UniProt P37231)
T1 sequence (whole entry): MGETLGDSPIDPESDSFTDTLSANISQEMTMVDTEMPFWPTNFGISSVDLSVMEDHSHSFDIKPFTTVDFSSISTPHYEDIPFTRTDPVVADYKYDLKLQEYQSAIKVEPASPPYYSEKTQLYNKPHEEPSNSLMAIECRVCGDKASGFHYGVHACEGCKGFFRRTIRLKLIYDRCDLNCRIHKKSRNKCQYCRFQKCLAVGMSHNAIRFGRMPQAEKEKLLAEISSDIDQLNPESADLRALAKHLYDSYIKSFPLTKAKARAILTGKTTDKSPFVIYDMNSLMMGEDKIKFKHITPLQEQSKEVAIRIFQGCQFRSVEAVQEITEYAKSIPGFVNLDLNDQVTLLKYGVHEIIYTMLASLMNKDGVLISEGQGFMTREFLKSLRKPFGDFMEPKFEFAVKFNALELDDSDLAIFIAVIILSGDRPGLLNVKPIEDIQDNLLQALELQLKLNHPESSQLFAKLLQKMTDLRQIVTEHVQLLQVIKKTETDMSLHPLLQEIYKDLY
Assay: Binding affinity to GST-tagged PPARgamma LBD at 50 uM after 4 hrs by TR-FRET competitive binding assay
Outline: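 LanthaScreen TR-FRET competitive binding. Mix of 0.5 nM GST-tagged PPAR-γ LBD, 5 nM terbium anti-GST antibody and 5 nM Fluormone Pan-PPAR Green tracer, with compound at 50 µM and DMSO solvent control. Incubated 4 h in the dark. Read as the 520/495 nm emission ratio (counting 0.1 s, integration 20 µs). Mean + s.d., n = 3.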

Row | Structure (SMILES) | Activity
1 | CCCCCCCCC1(O)OC(=O)c2c(O)cccc21 (stereo not given) | inactive
2 | O=C1OC(=O)c2ccccc21 | inactive
3 | CCCCCCCCCC(=O)Oc1cccc2c1C(=O)OC2=O | inactive
4 | CCCCCCCCC1(O)OC(=O)c2c(OCc3ccccc3)cccc21 (stereo not given) | inactive
5 | CCCCCCCCC1(OC)OC(=O)c2c(OCc3ccccc3)cccc21 (stereo not given) | inactive
6 | CCCCCCCCC1OC(=O)c2c(OC)cccc21 (stereo not given) | inactive
7 | CCCCCCCCC1(CCCCCCCC)OC(=O)c2c(O)cccc21 | inactive
8 | O=C1OC(=O)c2c(O)cccc21 | Active
9 | CCCCCCCCOC(=O)c1cccc([N+](=O)[O-])c1C(=O)O | Active
10 | CN(CCOc1ccc(CC2SC(=O)NC2=O)cc1)c1ccccn1 (stereo not given) | Active
11 | CCCCCCCCC1OC(=O)c2cccc(O)c21 (stereo not given) | Active
12 | CCCCCCCCC1(CCCCCCCC)OC(=O)c2cccc(O)c21 | inactive
13 | CCCCCCCCC1(O)OC(=O)c2cccc(O)c21 (stereo not given) | inactive
14 | CCCCCCCCC1OC(=O)c2c(O)cccc21 (racemic) | Active
15 | O=C1OC(=O)c2c1cccc2[N+](=O)[O-] | inactive
16 | CCCCCCCCOC(=O)c1cccc(O)c1C(=O)O | Active
17 | CCCCCCCCC1(OCc2ccccc2)OC(=O)c2c(OCc3ccccc3)cccc21 (stereo not given) | inactive

Biological target: Peroxisome proliferator-activated receptor gamma (Homo sapiens) (UniProt P37231)
Assay: Agonist activity at PPARgamma in rat Ac2F cells assessed as luciferase activity after 6 hrs by reporter gene assay

Row | Structure (SMILES) | Activity
18 | CCCCCCCCC1OC(=O)c2c(O)cccc21 (racemic) | Dose-dependent effect

Biological target: Peroxisome proliferator-activated receptor gamma (Homo sapiens) (UniProt P37231)
Assay: Agonist activity at PPARgamma in rat Ac2F cells assessed as luciferase activity at 0.1 to 10 uM after 6 hrs by reporter gene assay

Row | Structure (SMILES) | Activity
19 | CCCCCCCCC1OC(=O)c2cccc(O)c21 (stereo not given) | Active
20 | CCCCCCCCC1OC(=O)c2c(O)cccc21 (racemic) | Active
